A short description of series [1]: folding enthalpy; higher = less favourable; fluorescence melt of hairpins on a sequencing array, two-state fit. The following applies: sodium 0.088 M. The essentials:
(§1)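 Cy3 signals were normalised both to pre-quench Cy3 and to control constructs. They came from library hairpins carrying annealed Cy3 and quencher oligos on a sequenced MiSeq flow cell, imaged in 50 mM Na-HEPES pH 8.0, 25 mM NaCl, in 2.5 °C steps up to 60 °C. Bootstrapped two-state fits gave melting temperature and folding enthalpy, and four replicates were combined by inverse variance. Fitted temperatures were then raised by 9.35 °C to match UV melts.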

Series [2] can be described thus: melting temperature; fluorescence melt of hairpins on a sequencing array, two-state fit, raised by 9.35 °C to match UV melts. The conditions noted are these: sodium 0.088 M. The essentials:
as §1

Regarding GCAAGGGGAAACCTTTGC ((((.((....)).)))), the folding enthalpy in series [1] was -30.8 kcal/mol. Moreover, in series [2], the Tm was 47.6 °C.
Consider GTAACGGGAAACCGCTAC (((.(((....))).))), for which, in series [1], the folding enthalpy is -24.4 kcal/mol. For the same sequence, in series [2], the Tm was found to be 39.9 °C.
With GAGTGCGAAAGCATCCTC ((((((....)))..))), the folding enthalpy in series [1] is -10.2 kcal/mol. Moreover, in series [2], the Tm was 33 °C.
With GAGATGAAAATCTC (((((....))))), in series [1], the folding enthalpy is -22.2 kcal/mol. For the same sequence, the Tm in series [2] amounted to 44 °C.
For GCTGGCGAAAGCCAGAGC ((((((....)))..))), in that order: -9.92 kcal/mol and 63.3 °C.
For GCCCTGGGAAACCGGGGC ((((.((....)).)))), the folding enthalpy in series [1] is -43.1 kcal/mol. Further, the Tm in series [2] stood at 66.2 °C.
For GGAGCCGAAAGGCGATCC ((((((....)))..))), in series [1], the folding enthalpy was -9.49 kcal/mol. The Tm in series [2] worked out at 51.6 °C.
Taken in the same sequence, the figures for GATCTCTTGGGAGATC ((((((....)))))) were -40.4 kcal/mol and 54 °C.
For GGCTCGGGAAACCAAGCC ((((.((....)).)))), the folding enthalpy in series [1] was -35.3 kcal/mol. In addition, the Tm in series [2] was determined as 48.8 °C.
Taken in the same sequence, the figures for GCGTTTAGACGC ((((....)))) were -27.3 kcal/mol and 54 °C.
As to GACGTGGGAAACCACACC (..((((....))))..), the folding enthalpy in series [1] was -11.9 kcal/mol. In series [2], the Tm came to 25.5 °C.
Take GAAGGCGGAAACGCTTTC (((.(((....))).))): in series [1], the folding enthalpy was -24.9 kcal/mol. Also, the Tm in series [2] turned out to be 48.2 °C.
Taken in the same sequence, the figures for GATCACTAGTGTGATC ((((((....)))))) were -37.6 kcal/mol and 55.1 °C.
For GGGTTCGAAAGAAGCCCC ((((((....)))..))), in that order: -20.9 kcal/mol and 55.3 °C.
GGCTAGCGAAAGCTTGCC (((.(((....))).))): in series [1], the folding enthalpy was -36.3 kcal/mol. Moreover, in series [2], the Tm is 65.6 °C.
As for GCATCGCGAAAGCAGTGC (((..((....))..))), in series [1], the folding enthalpy is -18 kcal/mol. Further, in series [2], the Tm turned out to be 52.3 °C.
Turning to GCTGCCCGAAAGGGTAGC (((.(((....))).))), the folding enthalpy in series [1] is -40.5 kcal/mol. Further, in series [2], the Tm turned out to be 69 °C.
For CGCGGACGGAAACGTGCG (((..(((....)))))), in that order: -36.2 kcal/mol and 50 °C.
For GATCTCCATTGAGATC ((((((....)))))), in that order: -33.7 kcal/mol and 52.3 °C.
Taken in the same sequence, the figures for GATATACGAAAGTACATC (((.(((....))).))) were -27.2 kcal/mol and 30.5 °C.
Consider GGGCACGGAAACGTGCTC (.(((((....))))).), for which the folding enthalpy in series [1] was -14.6 kcal/mol. The Tm in series [2] was 63.2 °C.
Regarding GGTGTCGAAAGACAAACC ((((((....)))..))), in series [1], the folding enthalpy was -16.6 kcal/mol. Moreover, the Tm in series [2] is 44.4 °C.
For GCTCGGCGAAAGCCAGC (((.(((....)))))), in that order: -17.4 kcal/mol and 62.9 °C.
Taken in the same sequence, the figures for GTTAAAGAAATTTAAC ((((((....)))))) were -14.3 kcal/mol and 29.6 °C.
For GATCCATGTGTGGATC ((((((....)))))), in that order: -37.2 kcal/mol and 56.5 °C.
In the case of GTACGCGAAAGCGGCTAC ((((((....)))..))), in series [1], the folding enthalpy was -10.4 kcal/mol. For the same sequence, the Tm in series [2] amounted to 42.1 °C.
For CGAGCGGAAACGCTGTCG ((((((....)))..))), in series [1], the folding enthalpy is -11.2 kcal/mol. Besides, the Tm in series [2] is 43 °C.
Taken in the same sequence, the figures for GTCCCCGGAAACGAGGAC ((((.((....)).)))) were -32.1 kcal/mol and 48 °C.
With GGATCTCGAAAGAGCTCC (((.(((....))).))), the folding enthalpy in series [1] was -31.7 kcal/mol. Besides, in series [2], the Tm was 44.5 °C.
On to GCCATGGGAAACCACGGC (((.(((....))).))), for which, in series [1], the folding enthalpy is -36.5 kcal/mol. Besides, the Tm in series [2] was found to be 47.7 °C.
For GTAGGAGAAATCCTAC ((((((....)))))), in that order: -26.7 kcal/mol and 47.3 °C.
Taken in the same sequence, the figures for GCCAACGAAAGTTCGGC ((((((....))).))) were -26.3 kcal/mol and 51.2 °C.
For the sequence GTTGTGCGAAAGCAAAC (((.(((....)))))), the folding enthalpy in series [1] is -16.5 kcal/mol. In addition, the Tm in series [2] was 46.8 °C.
Taken in the same sequence, the figures for GCTAACCGAAAGGTAGC (((.(((....)))))) were -31.9 kcal/mol and 55.3 °C.
With GATCACCGCCGTGATC ((((((....)))))), in series [1], the folding enthalpy was -48.4 kcal/mol. For the same sequence, the Tm in series [2] came out at 54.4 °C.
Taken in the same sequence, the figures for GGGGACGGAAACGCCCCC ((((.((....)).)))) were -26.1 kcal/mol and 57.9 °C.
Taken in the same sequence, the figures for GAGTAAGCGAAAGCTCTC (((..(((....)))))) were -13.4 kcal/mol and 35.7 °C.

The values are drawn from the array DNA melting data of Ke et al. (doi:10.1101/2024.01.08.574731).
